Key:
Assay type in all cases: functional
[1] = Growth inhibition of topoisomerase 2 mutated mitoxantrone-resistant MX2 cells by Alamar blue assay; details: Homo sapiens
Procedure, shortened: (§1)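 Leukemia lines (CEM, topo I-mutant CEM/C2, HL60, topo II-mutant MX2) seeded in 96-well plates. HL60/MX2 were kept in RPMI1640 with 10% FCS, 10 mM Hepes and 2 mM glutamine. After one day, DMSO-dissolved compounds were diluted in medium over a 5-point range and added. GI50 = concentration giving 50% growth inhibition versus control.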

CCRF-CEM = assay: Growth inhibition of human CEM cells by Alamar blue assay; procedure, shortened: as §1
CEM/C2 [2] = assay: Growth inhibition of topoisomerase 1 mutated CEM/C2 cells by Alamar blue assay; details: Homo sapiens; procedure, shortened: as §1
MCF7 [3] = assay: Growth inhibition of MCF7 cells after 4 days; details: Homo sapiens, MCF7, 96 h
Procedure, shortened: (§2)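 Adherent lines (HeLa S3 in MEM/7% FCS; MCF7 and ADR-Res) seeded at 2 · 10^3 cells per well. After one day, compounds in DMSO were diluted in culture medium over a 5-point range and added. Cells stained with 0.2% crystal violet in 20% ethanol for 1 h, washed, solubilized in 10% acetic acid, A570 read. GI50 = concentration giving 50% growth inhibition versus control.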

MCF7 [4] = assay: Growth inhibition of adriamycin-resistant MCF7 cells after 4 days; details: Homo sapiens, MCF7, 96 h; procedure, shortened: as §2
HeLa = assay: Growth inhibition of HeLa cells after 4 days; details: Homo sapiens, 96 h; procedure, shortened: as §2
CEM/C2 [5] = assay: Ratio of GI50 for camptothecin-resistant human CEM/C2 cells to GI50 for human CEM cells
Procedure, shortened: (§3)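 Relative resistance index from GI50 values in paired 5-point growth inhibition assays run in parallel: GI50 in the mutant line (CEM/C2 or MX2) divided by GI50 in its parental line (CEM or HL60).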

HL-60 [6] = assay: Growth inhibition of human HL60 cells by Almar blue assay; procedure, shortened: as §1
HL-60 [7] = assay: Ratio of GI50 for mitoxantrone-resistant human MX2 cells to GI50 for human HL60 cells; procedure, shortened: as §3

SMILES	GI50 [1] [µM]	GI50 (CCRF-CEM) [µM]	GI50 (CEM/C2 [2]) [µM]	GI50 (MCF7 [3]) [µM]	GI50 (MCF7 [4]) [µM]	GI50 (HeLa) [µM]	RatioGI50 (CEM/C2 [5])	GI50 (HL-60 [6]) [µM]	RatioGI50 (HL-60 [7])
CN(C)CCOc1ccc2nc3c(cc2c1)Cn1c-3nc2ccccc2c1=O	9	3	7	2	4	2	2	4	2
COc1cc2nc3n(c(=O)c2cc1OC)Cc1cc2ccccc2nc1-3 [17,18-DIMETHOXYLUOTONIN A]				> 20	> 20	> 10			
O=c1c2ccccc2nc2n1Cc1cc3cc(O)ccc3nc1-2 [10-HYDROXYLUOTONIN A]				> 20	> 20	> 10			
CC[C@@]1(O)C(=O)OCc2c1cc1n(c2=O)Cc2cc3c(CN(C)C)c(O)ccc3nc2-1 [TOPOTECAN]				0.05	0.04	0.03			
CCc1c2c(nc3ccc(OC(=O)N4CCC(N5CCCCC5)CC4)cc13)-c1cc3c(c(=O)n1C2)COC(=O)[C@]3(O)CC [IRINOTECAN]				> 1	> 1	> 1			
Nc1cccc2c(=O)n3c(nc12)-c1nc2ccccc2cc1C3 [16-AMINOLUOTONIN A]	> 40	6	> 40	2	3	2	>7	15	>2.5
CCN(CC)CCOc1ccc2nc3c(cc2c1)Cn1c-3nc2ccccc2c1=O	10	3	7	3	4	2	2	4	2.5
CN(C)Cc1c(O)ccc2nc3c(cc12)Cn1c-3nc2ccccc2c1=O	> 40	30	> 40	13	> 20	10	>1.5	20	>2
O=c1c2cc(O)c(O)cc2nc2n1Cc1cc3ccccc3nc1-2 [17,18-DIHYDROXYLUOTONIN A]	> 40	9	> 40	10	> 20	6	>4	> 40	
O=c1c2cccnc2nc2n1Cc1cc3ccccc3nc1-2 [16-AZALUOTONIN A]				> 20	> 20	> 20			
O=c1c2cccc(Cl)c2nc2n1Cc1cc3ccccc3nc1-2 [16-CHLOROLUOTONIN A]				10	13	> 10			
O=c1c2ccccc2nc2n1Cc1cc3c(CN4CCOCC4)c(O)ccc3nc1-2				> 20	> 20	> 20			
CC(=O)Nc1cccc2c(=O)n3c(nc12)-c1nc2ccccc2cc1C3 [16-ACETAMIDOLUOTONIN A]				> 20	> 20	> 20			
COc1ccc2nc3c(cc2c1)Cn1c-3nc2ccccc2c1=O [10-METHOXYLUOTONIN A]				> 20	> 20	> 10			
CC[C@@]1(O)C(=O)OCc2c1cc1n(c2=O)Cc2cc3ccccc3nc2-1 [CAMPTOTHECIN]	0.02	0.002	> 1	0.01	0.01	0.01	>500	0.03	
COc1cccc2c(=O)n3c(nc12)-c1nc2ccccc2cc1C3 [16-METHOXYLUOTONIN A]				> 20	> 20	12			
O=c1c2ccccc2nc2n1Cc1cc3ccccc3nc1-2 [LUOTONIN A]		≥ 40	> 40	3	5	3			
O=C1c2c(O)ccc(O)c2C(=O)c2c(NCCNCCO)ccc(NCCNCCO)c21 [MITOXANTRONE]	0.13							0.01	13
